From BindingDB's records for doi:10.1021/jm00089a014 (Genentech, 1992) come the findings set out here.

*1 amine or outer side, *2 acyl side, *3 side chain or, on linkers, in order; H or OH if unused. Where a SMILES comes first, the peptide text is derived from it. Bridges are numbered along the chain shown (N, C = ends). [ ]: non-standard residue; d: D form. Cys(O)(CH2CO) = O=C([C@H](C[S+]([O-])CC(=O)[*:3])N[*:1])[*:2] Where only a bound is given, the exact number is not on record here.

Chain of Integrin alpha-IIb/beta-3 (P05106 27-788 limits assumed): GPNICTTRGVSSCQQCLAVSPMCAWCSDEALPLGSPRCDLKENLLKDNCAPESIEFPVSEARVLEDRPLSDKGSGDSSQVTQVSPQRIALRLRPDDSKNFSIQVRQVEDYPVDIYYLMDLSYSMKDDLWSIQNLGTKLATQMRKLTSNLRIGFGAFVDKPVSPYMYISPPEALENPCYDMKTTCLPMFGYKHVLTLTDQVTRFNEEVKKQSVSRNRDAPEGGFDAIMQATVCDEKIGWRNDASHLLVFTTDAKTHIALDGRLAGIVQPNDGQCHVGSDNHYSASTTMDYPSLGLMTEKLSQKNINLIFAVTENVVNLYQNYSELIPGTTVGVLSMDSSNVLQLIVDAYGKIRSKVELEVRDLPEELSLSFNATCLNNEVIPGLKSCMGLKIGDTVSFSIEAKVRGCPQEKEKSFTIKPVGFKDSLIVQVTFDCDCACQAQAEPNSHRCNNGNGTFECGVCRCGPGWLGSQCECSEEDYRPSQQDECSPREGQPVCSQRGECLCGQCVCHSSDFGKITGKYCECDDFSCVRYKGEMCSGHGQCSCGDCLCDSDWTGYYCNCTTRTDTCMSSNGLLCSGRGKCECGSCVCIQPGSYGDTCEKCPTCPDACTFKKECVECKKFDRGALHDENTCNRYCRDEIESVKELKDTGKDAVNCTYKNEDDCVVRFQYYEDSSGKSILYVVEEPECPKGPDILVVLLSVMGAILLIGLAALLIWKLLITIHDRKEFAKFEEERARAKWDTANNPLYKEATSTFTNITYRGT
Chain of Integrin alpha-IIb/beta-3 (P08514 32-887 limits assumed): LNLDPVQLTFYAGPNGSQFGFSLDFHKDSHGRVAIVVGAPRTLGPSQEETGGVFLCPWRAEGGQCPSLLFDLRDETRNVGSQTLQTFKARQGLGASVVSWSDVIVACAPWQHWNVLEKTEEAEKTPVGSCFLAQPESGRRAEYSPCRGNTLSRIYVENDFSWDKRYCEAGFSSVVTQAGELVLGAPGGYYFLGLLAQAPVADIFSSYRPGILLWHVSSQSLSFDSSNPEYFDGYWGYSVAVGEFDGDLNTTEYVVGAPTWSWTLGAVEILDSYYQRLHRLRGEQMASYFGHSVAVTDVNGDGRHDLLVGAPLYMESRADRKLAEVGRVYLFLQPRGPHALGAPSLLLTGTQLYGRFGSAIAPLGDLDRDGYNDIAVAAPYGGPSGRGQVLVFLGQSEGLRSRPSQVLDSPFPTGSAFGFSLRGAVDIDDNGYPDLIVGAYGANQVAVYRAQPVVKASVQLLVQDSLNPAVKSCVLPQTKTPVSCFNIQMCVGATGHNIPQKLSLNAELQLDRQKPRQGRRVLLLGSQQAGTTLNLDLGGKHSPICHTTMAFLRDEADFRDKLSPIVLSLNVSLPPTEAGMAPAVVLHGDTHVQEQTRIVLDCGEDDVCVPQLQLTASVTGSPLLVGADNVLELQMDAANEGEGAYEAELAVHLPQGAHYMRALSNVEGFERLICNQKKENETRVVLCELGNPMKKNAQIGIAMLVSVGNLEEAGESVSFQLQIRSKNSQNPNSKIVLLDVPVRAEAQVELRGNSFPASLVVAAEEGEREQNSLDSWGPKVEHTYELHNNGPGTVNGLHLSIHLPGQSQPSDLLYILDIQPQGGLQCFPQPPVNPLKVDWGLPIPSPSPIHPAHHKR
Chain of Integrin alpha-IIb/beta-3 (P08514 891-1039 limits assumed): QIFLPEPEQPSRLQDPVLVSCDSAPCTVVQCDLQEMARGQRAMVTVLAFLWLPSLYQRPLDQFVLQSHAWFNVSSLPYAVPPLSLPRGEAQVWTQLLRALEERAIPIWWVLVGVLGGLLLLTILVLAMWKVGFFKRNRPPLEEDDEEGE

The test has as its target Integrin alpha-IIb/beta-3 (Homo sapiens, UniProt P08514+P05106). Put plainly: Inhibition of ADP-induced platelet aggregation in human platelet-rich plasma. The essentials:
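Human blood drawn into 3.8% sodium citrate (9:1); PRP from 180g spin, 12 min, 22 °C; count adjusted to 3 × 10^8/mL with PPP. PRP preincubated with test sample 5 min at 37 °C in aggregometer, then ADP 17.2 µM final. Inhibition from transmittance change at 5 min versus no-sample maximum; 12-14 concentrations over ~200-fold range; IC50 by four-parameter fit; n ≥ 3.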
Turning to `CC(C)C[C@H](NC(=O)[C@H](CC(=O)O)NC(=O)CNC(=O)[C@@H](N)CCCNC(=N)N)C(=O)O` (H-RGDL-OH), the IC50 was over 2000 nM.

For `CC[C@H](C)[C@@H]1NC(=O)CSC[C@@H](C(=O)O)NC(=O)[C@H](CC(=O)O)NC(=O)CNC(=O)[C@H](CCCN=C(N)N)NC1=O`, half-maximal inhibition (IC50) required 270 nM. As to `N=C(N)NCCC[C@@H]1NC(=O)[C@H](Cc2cnc[nH]2)NC(=O)CSC[C@@H](C(=O)O)NC(=O)[C@H](CC(=O)O)NC(=O)CNC1=O`, the IC50 is 540 nM. Next, `N=C(N)NCCC[C@@H]1NC(=O)[C@H](CCC(=O)O)NC(=O)C[S+]([O-])C[C@@H](C(=O)O)NC(=O)[C@H](CC(=O)O)NC(=O)CNC1=O` (stereo partly drawn): 900 nM.

`CC[C@@H](C)[C@H]1NC(=O)CSC[C@@H](C(=O)O)NC(=O)[C@H](CC(=O)O)NC(=O)CNC(=O)[C@H](CCCN=C(N)N)NC1=O` came in with an IC50 of 6080 nM. To `N=C(N)NCCC[C@@H]1NC(=O)[C@H](CCCCN)NC(=O)CSC[C@@H](C(=O)O)NC(=O)[C@H](CC(=O)O)NC(=O)CNC1=O` belongs 600 nM. Next, `CCC1SC[C@@H](C(=O)O)NC(=O)[C@H](CC(=O)O)NC(=O)CNC(=O)[C@H](CCCNC(=N)N)NC(=O)CNC1=O` (stereo partly drawn): 4850 nM; `N=C(N)NCCC[C@@H]1NC(=O)[C@@H](Cc2ccc(O)cc2)NC(=O)CSC[C@@H](C(=O)O)NC(=O)[C@H](CC(=O)O)NC(=O)CNC1=O` ({CH2CO}-[dY]RGDC-OH; thioether N-5): 3450 nM; `N=C(N)NCCC[C@@H]1NC(=O)[C@H](CO)NC(=O)C[S+]([O-])C[C@@H](C(=O)O)NC(=O)[C@H](CC(=O)O)NC(=O)CNC1=O` (stereo partly drawn) (SRGD[Cys(O)(CH2CO)]-OH; lactam N-5): 490 nM.

Compound `N=C(N)NCCC[C@@H]1NC(=O)CNC(=O)[C@@H](Cc2ccccc2)SC[C@@H](C(=O)O)NC(=O)[C@H](CC(=O)O)NC(=O)CNC1=O` showed an IC50 of 7000 nM. `C[C@@H](O)[C@@H]1NC(=O)CSC[C@@H](C(=O)O)NC(=O)[C@H](CC(=O)O)NC(=O)CNC(=O)[C@H](CCCN=C(N)N)NC1=O` returned an IC50 of 240 nM. To `C[C@@H](O)[C@@H]1NC(=O)C[S+]([O-])C[C@@H](C(=O)O)NC(=O)[C@H](CC(=O)O)NC(=O)CNC(=O)[C@H](CCCN=C(N)N)NC1=O` (stereo partly drawn) belongs 100 nM; to `N=C(N)NCCC[C@H](NC(=O)CN)C(=O)NCC(=O)N[C@@H](CC(=O)O)C(=O)N[C@@H](CC(=O)O)C(=O)O` (H-GRGDD-OH), over 500000 nM; to `N=C(N)NCCC[C@@H]1NC(=O)[C@H](Cc2ccccc2)NC(=O)CSC[C@@H](C(=O)O)NC(=O)[C@H](CC(=O)O)NC(=O)CNC1=O`, 220 nM.

`CCCC1SC[C@@H](C(=O)O)NC(=O)[C@H](CC(=O)O)NC(=O)CNC(=O)[C@H](CCCNC(=N)N)NC(=O)CNC1=O` (stereo partly drawn) displayed an IC50 of 1500 nM.

Compound `N=C(N)NCCC[C@@H]1NC(=O)[C@H](CC(=O)O)NC(=O)C[S+]([O-])C[C@@H](C(=O)O)NC(=O)[C@H](CC(=O)O)NC(=O)CNC1=O` (stereo partly drawn) (DRGD[Cys(O)(CH2CO)]-OH; lactam N-5) gave an IC50 of 2140 nM.

`CC(C)[C@@H]1NC(=O)CSC[C@@H](C(=O)O)NC(=O)[C@H](CC(=O)O)NC(=O)CNC(=O)[C@H](CCCNC(=N)N)NC1=O` displayed an IC50 of 80 nM. Against the preceding compound, the IC50 is about 27-fold lower.

`C[C@@H]1NC(=O)CSC[C@@H](C(=O)O)NC(=O)[C@H](CC(=O)O)NC(=O)CNC(=O)[C@H](CCCNC(=N)N)NC1=O` ({CH2CO}-ARGDC-OH; thioether N-5) registered an IC50 of 590 nM. For the compound `N=C(N)NCCC[C@@H]1NC(=O)CNC(=O)[C@H](Cc2ccccc2)SC[C@@H](C(=O)O)NC(=O)[C@H](CC(=O)O)NC(=O)CNC1=O`, the IC50 was found to be 1900 nM.

`N=C(N)NCCC[C@@H]1NC(=O)[C@H](CCCCN)NC(=O)C[S+]([O-])C[C@@H](C(=O)O)NC(=O)[C@H](CC(=O)O)NC(=O)CNC1=O` (stereo partly drawn) (KRGD[Cys(O)(CH2CO)]-OH; lactam N-5) had an IC50 of 2800 nM. This IC50 and that of the compound before are within 1.5-fold of each other.

`N=C(N)NCCC[C@@H]1NC(=O)[C@H](Cc2ccccc2)NC(=O)C[S+]([O-])C[C@@H](C(=O)O)NC(=O)[C@H](CC(=O)O)NC(=O)CNC1=O` (stereo partly drawn) showed an IC50 of 2230 nM. On to `N=C(N)NCCC[C@H](NC(=O)CN)C(=O)NCC(=O)N[C@@H](CC(=O)O)C(=O)N[C@@H](Cc1ccc(O)cc1)C(=O)O` (H-GRGDY-OH), for which half-maximal inhibition (IC50) required 170000 nM.

Consider `N=C(N)NCCC[C@@H]1NC(=O)CNC(=O)C(c2ccc3ccccc3c2)SC[C@@H](C(=O)O)NC(=O)[C@H](CC(=O)O)NC(=O)CNC1=O` (stereo partly drawn), for which the IC50 was determined as 4000 nM. The compound `N=C(N)NCCC[C@@H]1NC(=O)[C@H](CCCN)NC(=O)CSC[C@@H](C(=O)O)NC(=O)[C@H](CC(=O)O)NC(=O)CNC1=O` showed an IC50 of 250 nM. Against the preceding compound, the IC50 is about 16-fold lower. `C[C@H]1NC(=O)CSC[C@@H](C(=O)O)NC(=O)[C@H](CC(=O)O)NC(=O)CNC(=O)[C@H](CCCNC(=N)N)NC1=O` ({CH2CO}-[dA]RGDC-OH; thioether N-5) had an IC50 of 4000 nM.

For `N=C(N)NCCC[C@@H]1NC(=O)[C@@H](Cc2ccccc2)NC(=O)C[S+]([O-])C[C@@H](C(=O)O)NC(=O)[C@H](CC(=O)O)NC(=O)CNC1=O` (stereo partly drawn), the midpoint of inhibition, the IC50, lay at 440 nM. As for `N=C(N)NCCC[C@@H]1NC(=O)c2cccc(c2)CSC[C@@H](C(=O)O)NC(=O)[C@H](CC(=O)O)NC(=O)CNC1=O`, the IC50 stood at 30800 nM.

As for `N=C(N)NCCC[C@@H]1NC(=O)[C@H](Cc2ccc(O)cc2)NC(=O)CSC[C@@H](C(N)=O)NC(=O)[C@H](CC(=O)O)NC(=O)CNC1=O` ({CH2CO}-YRGDC-NH2; thioether N-5), the IC50 worked out at 700 nM.

For the compound `N=C(N)NCCC[C@@H]1NC(=O)[C@H](Cc2ccc(O)cc2)NC(=O)C[S+]([O-])C[C@@H](C(N)=O)NC(=O)[C@H](CC(=O)O)NC(=O)CNC1=O` (stereo partly drawn) (YRGD[Cys(O)(CH2CO)]-NH2; lactam N-5), the midpoint of inhibition, the IC50, lay at 200 nM. Next, `N=C(N)NCCC[C@@H]1NC(=O)CNC(=O)CCSC[C@@H](C(=O)O)NC(=O)[C@H](CC(=O)O)NC(=O)CNC1=O`: 64300 nM; `N=C(N)NCCC[C@@H]1NC(=O)CNC(=O)CS(=O)(=O)C[C@@H](C(=O)O)NC(=O)[C@H](CC(=O)O)NC(=O)CNC1=O`: 7700 nM; `CC(=O)NCC(=O)N[C@@H](CCCNC(=N)N)C(=O)NCC(=O)N[C@@H](CC(=O)O)C(=O)N[C@H](C(=O)O)C(C)C` (Ac-GRGDV-OH): 77000 nM. Next, `N=C(N)NCCC[C@@H]1NC(=O)[C@H](CCC(N)=O)NC(=O)CSC[C@@H](C(=O)O)NC(=O)[C@H](CC(=O)O)NC(=O)CNC1=O`: 680 nM; `CC(C)[C@H]1NC(=O)CSC[C@@H](C(=O)O)NC(=O)[C@H](CC(=O)O)NC(=O)CNC(=O)[C@H](CCCNC(=N)N)NC1=O`: 8740 nM.

In the case of `CC(C)[C@H](NC(=O)[C@H](CC(=O)O)NC(=O)CNC(=O)[C@H](CCCNC(=N)N)NC(=O)CN)C(=O)O` (H-GRGDV-OH), half-maximal inhibition (IC50) required 75000 nM. Next, `CC(=O)NCC(=O)N[C@@H](CCCNC(=N)N)C(=O)NCC(=O)N[C@@H](CC(=O)O)C(=O)N[C@H](C(N)=O)C(C)C` (Ac-GRGDV-NH2): over 500000 nM.

The compound `CC(C)C[C@@H]1NC(=O)C[S+]([O-])C[C@@H](C(=O)O)NC(=O)[C@H](CC(=O)O)NC(=O)CNC(=O)[C@H](CCCNC(=N)N)NC1=O` (stereo partly drawn) (LRGD[Cys(O)(CH2CO)]-OH; lactam N-5) registered an IC50 of 100 nM. Next, `N=C(N)NCCC[C@@H]1NC(=O)[C@@H](Cc2ccc(O)cc2)NC(=O)CS(=O)(=O)C[C@@H](C(=O)O)NC(=O)[C@H](CC(=O)O)NC(=O)CNC1=O`: 210 nM.

Broadly, the IC50 is the concentration at which inhibition is half-maximal. A higher IC50 goes with weaker potency.
